Source: ChEMBL document CHEMBL1149106, “Design, synthesis, and evaluation of aza-peptide epoxides as selective and potent inhibitors of caspases-1, -3, -6, and -8” (J Med Chem, 2004)
Calls of active or inactive are those of the source. The calls are words filed in the database; no cut-off is given here.

Experiments:
[1] = target: T1, Caspase-3 (Homo sapiens) (UniProt P42574); test: Second-order inhibition rate of caspase-3 was determined by progress curve method
T1 sequence (whole entry): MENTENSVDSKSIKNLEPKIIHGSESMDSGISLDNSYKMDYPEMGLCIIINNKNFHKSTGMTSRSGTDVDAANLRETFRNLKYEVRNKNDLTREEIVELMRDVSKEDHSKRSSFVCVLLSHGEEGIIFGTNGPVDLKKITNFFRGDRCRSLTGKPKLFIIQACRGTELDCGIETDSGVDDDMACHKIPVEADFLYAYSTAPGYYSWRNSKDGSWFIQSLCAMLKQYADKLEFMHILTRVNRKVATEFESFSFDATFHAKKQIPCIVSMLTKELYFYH
How it was run: (§1)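 Caspases-3, -6 and -8 were assayed in 50 mM HEPES, 100 mM NaCl, 0.1% (w/v) CHAPS, 10% (w/v) sucrose and 10 mM DTT, pH 7.4. Substrate: Cbz-DEVD-AFC or Cbz-DEVD-AMC.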

[2] = target: T2, Caspase-6 (Homo sapiens) (UniProt P55212); test: Second-order inhibition rate of caspase-6 was determined by progress curve method; how it was run: as §1
T2 sequence (whole entry): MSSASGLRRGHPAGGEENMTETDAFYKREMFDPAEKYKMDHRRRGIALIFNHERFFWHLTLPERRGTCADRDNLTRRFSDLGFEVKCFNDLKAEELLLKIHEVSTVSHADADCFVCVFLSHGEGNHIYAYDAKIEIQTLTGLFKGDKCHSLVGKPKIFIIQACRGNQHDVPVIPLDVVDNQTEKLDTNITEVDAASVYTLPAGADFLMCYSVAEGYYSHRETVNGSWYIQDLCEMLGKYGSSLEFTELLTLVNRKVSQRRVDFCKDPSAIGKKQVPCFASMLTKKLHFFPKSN

[3] = target: Caspase-8 (Homo sapiens) (UniProt Q14790); test: Second-order inhibition rate of caspase-8 was determined by progress curve method; how it was run: as §1
Sequence of Caspase-8 (Homo sapiens) (Q14790 217-374 limits assumed): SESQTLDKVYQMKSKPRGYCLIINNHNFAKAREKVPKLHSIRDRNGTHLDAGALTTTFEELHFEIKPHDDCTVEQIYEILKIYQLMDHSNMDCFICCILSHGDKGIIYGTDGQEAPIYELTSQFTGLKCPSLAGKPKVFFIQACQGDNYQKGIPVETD
Sequence of Caspase-8 (Homo sapiens) (Q14790 385-479 limits assumed): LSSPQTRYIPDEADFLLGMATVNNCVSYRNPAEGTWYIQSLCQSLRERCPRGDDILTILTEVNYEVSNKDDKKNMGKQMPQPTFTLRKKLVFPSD

[4] = target: T3, Caspase-1 (Homo sapiens) (UniProt P29466); test: Second-order inhibition rate of caspase-1 was determined by progress curve method
T3 sequence (whole entry): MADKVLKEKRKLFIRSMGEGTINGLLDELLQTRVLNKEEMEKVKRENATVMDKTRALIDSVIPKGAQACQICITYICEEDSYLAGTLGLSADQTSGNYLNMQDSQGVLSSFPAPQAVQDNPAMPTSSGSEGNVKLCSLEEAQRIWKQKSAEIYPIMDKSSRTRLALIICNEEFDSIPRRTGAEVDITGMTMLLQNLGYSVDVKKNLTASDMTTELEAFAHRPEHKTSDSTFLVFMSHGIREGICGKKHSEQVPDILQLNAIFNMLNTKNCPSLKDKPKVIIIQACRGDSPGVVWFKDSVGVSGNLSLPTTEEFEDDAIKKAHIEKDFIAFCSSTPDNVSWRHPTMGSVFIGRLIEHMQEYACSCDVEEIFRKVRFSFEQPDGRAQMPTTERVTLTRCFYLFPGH
How it was run: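 Caspase-1 assay buffer: 100 mM HEPES, 0.5 mM EDTA, 20% (v/v) glycerol, 5 mM DTT, pH 7.5. Substrate: Ac-YVAD-AMC.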

[5] = target: T2, Caspase-6 (Homo sapiens); test: Second-order inhibition rate of caspase-6 was determined by progress curve method; No inhibition; how it was run: as §1
[6] = target: Caspase-8 (Homo sapiens) (UniProt Q14790); test: Second-order inhibition rate of caspase-8 was determined by progress curve method; No inhibition; how it was run: as §1
[7] = target: T1, Caspase-3 (Homo sapiens); test: Second-order inhibition rate of caspase-3 was determined by progress curve method; No inhibition; how it was run: as §1

Compound	k2 [1]	k2 [2]	k2 [3]	k2 [4]	k2 [5]	k2 [6]	k2 [7]
CC[C@H](C)[C@H](NC(=O)OCc1ccccc1)C(=O)N[C@@H](CCC(=O)O)C(=O)N[C@H](C(=O)NN(CC(=O)O)C(=O)[C@@H]1O[C@H]1C(=O)NCc1ccccc1)[C@@H](C)O	6500 M⁻¹ s⁻¹	60100 M⁻¹ s⁻¹	6500 M⁻¹ s⁻¹	18100 M⁻¹ s⁻¹	–	–	–
CC(C)[C@H](NC(=O)OCc1ccccc1)C(=O)NN(CC(=O)O)C(=O)[C@H]1O[C@@H]1c1ccc(Cl)cc1	145 M⁻¹ s⁻¹	–	–	–	inactive	inactive	–
CC(C)[C@H](NC(=O)CCc1ccccc1)C(=O)N[C@@H](C)C(=O)NN(CC(=O)O)C(=O)[C@H]1O[C@@H]1C(=O)NCC(O)c1ccccc1 (some centres undefined)	510 M⁻¹ s⁻¹	63 M⁻¹ s⁻¹	4090 M⁻¹ s⁻¹	12200 M⁻¹ s⁻¹	–	–	–
CC(C)[C@H](NC(=O)CCc1ccccc1)C(=O)N[C@@H](C)C(=O)NN(CC(=O)O)C(=O)[C@H]1O[C@@H]1C(=O)OCCc1ccccc1	2110 M⁻¹ s⁻¹	240 M⁻¹ s⁻¹	3780 M⁻¹ s⁻¹	56600 M⁻¹ s⁻¹	–	–	–
CC(C)[C@H](NC(=O)[C@H](CCC(=O)O)NC(=O)OCc1ccccc1)C(=O)NN(CC(=O)O)C(=O)[C@H]1O[C@@H]1C(=O)NCCc1ccccc1	27300 M⁻¹ s⁻¹	3130 M⁻¹ s⁻¹	72700 M⁻¹ s⁻¹	41100 M⁻¹ s⁻¹	–	–	–
CC(C)[C@H](NC(=O)CCc1ccccc1)C(=O)N[C@@H](C)C(=O)NN(CC(=O)O)C(=O)[C@H]1O[C@@H]1C(=O)NCCc1ccccc1	1110 M⁻¹ s⁻¹	130 M⁻¹ s⁻¹	10100 M⁻¹ s⁻¹	17100 M⁻¹ s⁻¹	–	–	–
CC(C)C[C@H](NC(=O)OCc1ccccc1)C(=O)NC(CCC(=O)O)C(=O)N[C@H](C(=O)NN(CC(=O)O)C(=O)[C@H]1O[C@@H]1C(=O)NCCc1ccccc1)[C@@H](C)O (some centres undefined)	2550 M⁻¹ s⁻¹	10000 M⁻¹ s⁻¹	53300 M⁻¹ s⁻¹	–	–	–	–
CC(C)[C@H](NC(=O)C(CCC(=O)O)NC(=O)[C@H](CC(=O)O)NC(=O)OCc1ccccc1)C(=O)NN(CC(=O)O)C(=O)[C@H]1O[C@@H]1C(=O)N[C@@H](Cc1ccccc1)C(N)=O (some centres undefined)	722000 M⁻¹ s⁻¹	6140 M⁻¹ s⁻¹	29600 M⁻¹ s⁻¹	9250 M⁻¹ s⁻¹	–	–	–
CCNC(=O)[C@H]1O[C@@H]1C(=O)N(CC(=O)O)NC(=O)[C@H](C)NC(=O)[C@@H](NC(=O)CCc1ccccc1)C(C)C	1910 M⁻¹ s⁻¹	142 M⁻¹ s⁻¹	6050 M⁻¹ s⁻¹	–	–	–	–
CC[C@H](C)[C@H](NC(=O)OCc1ccccc1)C(=O)N[C@@H](CCC(=O)O)C(=O)N[C@H](C(=O)NN(CC(=O)O)C(=O)[C@H]1O[C@@H]1C(=O)OCc1ccccc1)[C@@H](C)O	9500 M⁻¹ s⁻¹	86200 M⁻¹ s⁻¹	58500 M⁻¹ s⁻¹	45800 M⁻¹ s⁻¹	–	–	–
CCOC(=O)[C@@H]1O[C@H]1C(=O)N(CC(=O)O)NC(=O)[C@@H](NC(=O)[C@H](CCC(=O)O)NC(=O)[C@@H](NC(=O)OCc1ccccc1)[C@@H](C)CC)[C@@H](C)O	2630 M⁻¹ s⁻¹	34000 M⁻¹ s⁻¹	8800 M⁻¹ s⁻¹	13300 M⁻¹ s⁻¹	–	–	–
CC(C)[C@H](NC(=O)[C@H](CCC(=O)O)NC(=O)OCc1ccccc1)C(=O)NN(CC(=O)O)C(=O)[C@@H]1O[C@H]1C(=O)N[C@@H](Cc1ccccc1)C(N)=O	470 M⁻¹ s⁻¹	25 M⁻¹ s⁻¹	–	1040 M⁻¹ s⁻¹	–	–	–
CC(C)[C@H](NC(=O)CCc1ccccc1)C(=O)N[C@@H](C)C(=O)NN(CC(=O)O)C(=O)[C@H]1O[C@@H]1C(=O)N[C@@H](C)C(=O)NCc1ccccc1	260 M⁻¹ s⁻¹	25 M⁻¹ s⁻¹	140 M⁻¹ s⁻¹	13400 M⁻¹ s⁻¹	–	–	–
CC(C)[C@H](NC(=O)OCc1ccccc1)C(=O)NN(CC(=O)O)C(=O)[C@H]1O[C@@H]1C(=O)O	1110 M⁻¹ s⁻¹	90 M⁻¹ s⁻¹	370 M⁻¹ s⁻¹	–	–	–	–
CC[C@H](C)[C@H](NC(=O)OCc1ccccc1)C(=O)N[C@@H](CCC(=O)O)C(=O)N[C@H](C(=O)NN(CC(=O)O)C(=O)[C@@H]1O[C@H]1C(=O)N[C@@H](C)C(=O)NCc1ccccc1)[C@@H](C)O	3050 M⁻¹ s⁻¹	38200 M⁻¹ s⁻¹	56000 M⁻¹ s⁻¹	–	–	–	–
CC(C)[C@H](NC(=O)OCc1ccccc1)C(=O)NN(CC(=O)O)C(=O)[C@H]1O[C@@H]1CCc1ccccc1	310 M⁻¹ s⁻¹	44 M⁻¹ s⁻¹	180 M⁻¹ s⁻¹	–	–	–	–
CC(C)[C@H](NC(=O)CCc1ccccc1)C(=O)N[C@@H](C)C(=O)NN(CC(=O)O)C(=O)[C@H]1O[C@@H]1C(=O)N[C@@H](Cc1ccccc1)C(N)=O	625 M⁻¹ s⁻¹	65 M⁻¹ s⁻¹	390 M⁻¹ s⁻¹	32700 M⁻¹ s⁻¹	–	–	–
CC(C)[C@H](NC(=O)CCc1ccccc1)C(=O)N[C@@H](C)C(=O)NN(CC(=O)O)C(=O)[C@H]1O[C@@H]1C(=O)NCc1ccccc1	1610 M⁻¹ s⁻¹	155 M⁻¹ s⁻¹	9360 M⁻¹ s⁻¹	65900 M⁻¹ s⁻¹	–	–	–
CC(C)[C@H](NC(=O)C(CCC(=O)O)NC(=O)[C@H](CC(=O)O)NC(=O)OCc1ccccc1)C(=O)NN(CC(=O)O)C(=O)[C@H]1O[C@@H]1C(=O)OCc1ccccc1 (some centres undefined)	1.91e+06 M⁻¹ s⁻¹	12700 M⁻¹ s⁻¹	188000 M⁻¹ s⁻¹	54700 M⁻¹ s⁻¹	–	–	–

Second part, the compound after the results:

k2 [1]	k2 [2]	k2 [3]	k2 [4]	k2 [5]	k2 [6]	k2 [7]	Compound
3110 M⁻¹ s⁻¹	45400 M⁻¹ s⁻¹	4560 M⁻¹ s⁻¹	13000 M⁻¹ s⁻¹	–	–	–	CC[C@H](C)[C@H](NC(=O)OCc1ccccc1)C(=O)N[C@@H](CCC(=O)O)C(=O)N[C@H](C(=O)NN(CC(=O)O)C(=O)[C@@H]1O[C@H]1C(=O)OCc1ccccc1)[C@@H](C)O
1.09e+06 M⁻¹ s⁻¹	6000 M⁻¹ s⁻¹	84400 M⁻¹ s⁻¹	25400 M⁻¹ s⁻¹	–	–	–	CC(C)[C@H](NC(=O)C(CCC(=O)O)NC(=O)[C@H](CC(=O)O)NC(=O)OCc1ccccc1)C(=O)NN(CC(=O)O)C(=O)[C@H]1O[C@@H]1C(=O)NCc1ccccc1 (some centres undefined)
420 M⁻¹ s⁻¹	71 M⁻¹ s⁻¹	315 M⁻¹ s⁻¹	26100 M⁻¹ s⁻¹	–	–	–	CC(C)C[C@H](NC(=O)[C@H]1O[C@@H]1C(=O)N(CC(=O)O)NC(=O)[C@H](C)NC(=O)[C@@H](NC(=O)CCc1ccccc1)C(C)C)C(N)=O
87 M⁻¹ s⁻¹	11 M⁻¹ s⁻¹	125 M⁻¹ s⁻¹	3250 M⁻¹ s⁻¹	–	–	–	CC(C)[C@H](NC(=O)CCc1ccccc1)C(=O)N[C@@H](C)C(=O)NN(CC(=O)O)C(=O)[C@H]1O[C@@H]1C(=O)N[C@@H](Cc1ccc(O)cc1)C(N)=O
–	15 M⁻¹ s⁻¹	185 M⁻¹ s⁻¹	1860 M⁻¹ s⁻¹	–	–	inactive	CC(C)[C@H](NC(=O)CCc1ccccc1)C(=O)N[C@@H](C)C(=O)NN(CC(=O)O)C(=O)[C@@H]1O[C@H]1C(=O)OCc1ccccc1
1280 M⁻¹ s⁻¹	6660 M⁻¹ s⁻¹	44800 M⁻¹ s⁻¹	–	–	–	–	CC(C)C[C@H](NC(=O)OCc1ccccc1)C(=O)NC(CCC(=O)O)C(=O)N[C@H](C(=O)NN(CC(=O)O)C(=O)[C@H]1O[C@@H]1C(=O)N[C@@H](C)C(=O)NCc1ccccc1)[C@@H](C)O (some centres undefined)
3650 M⁻¹ s⁻¹	350 M⁻¹ s⁻¹	1260 M⁻¹ s⁻¹	–	–	–	–	CCOC(=O)[C@H]1O[C@@H]1C(=O)N(CC(=O)O)NC(=O)[C@@H](NC(=O)OCc1ccccc1)C(C)C
3520 M⁻¹ s⁻¹	10300 M⁻¹ s⁻¹	72700 M⁻¹ s⁻¹	43500 M⁻¹ s⁻¹	–	–	–	CC(C)C[C@H](NC(=O)OCc1ccccc1)C(=O)NC(CCC(=O)O)C(=O)N[C@H](C(=O)NN(CC(=O)O)C(=O)[C@H]1O[C@@H]1C(=O)OCc1ccccc1)[C@@H](C)O (some centres undefined)
